Measured values from ChEMBL document CHEMBL4033696, “Repurposing of Proton Pump Inhibitors as first identified small molecule inhibitors of endo-β-N-acetylglucosaminidase (ENGase) for the treatment of NGLY1 deficiency, a rare genetic disease” (Bioorg Med Chem Lett, 2017).
Active and inactive are the calls of the source. The rule behind the calls is not given here. Residues, ends and D or L forms follow the SMILES beside them. *: point of attachment. Cbz = O=C(OCc1ccccc1)*

molecular target: T1, Cytosolic endo-beta-N-acetylglucosaminidase (Homo sapiens) (UniProt Q8NFI3); assay: Inhibition of recombinant human C-MYC/DDK-tagged ENGase expressed in HEK293T cells at 100 uM using heat inactivated bovine ribonuclease B as substrate pretreated for 15 mins followed by substrate addition after 90 mins by SDS-PAGE analysis; conditions: HEK-293T
T1 sequence (whole entry): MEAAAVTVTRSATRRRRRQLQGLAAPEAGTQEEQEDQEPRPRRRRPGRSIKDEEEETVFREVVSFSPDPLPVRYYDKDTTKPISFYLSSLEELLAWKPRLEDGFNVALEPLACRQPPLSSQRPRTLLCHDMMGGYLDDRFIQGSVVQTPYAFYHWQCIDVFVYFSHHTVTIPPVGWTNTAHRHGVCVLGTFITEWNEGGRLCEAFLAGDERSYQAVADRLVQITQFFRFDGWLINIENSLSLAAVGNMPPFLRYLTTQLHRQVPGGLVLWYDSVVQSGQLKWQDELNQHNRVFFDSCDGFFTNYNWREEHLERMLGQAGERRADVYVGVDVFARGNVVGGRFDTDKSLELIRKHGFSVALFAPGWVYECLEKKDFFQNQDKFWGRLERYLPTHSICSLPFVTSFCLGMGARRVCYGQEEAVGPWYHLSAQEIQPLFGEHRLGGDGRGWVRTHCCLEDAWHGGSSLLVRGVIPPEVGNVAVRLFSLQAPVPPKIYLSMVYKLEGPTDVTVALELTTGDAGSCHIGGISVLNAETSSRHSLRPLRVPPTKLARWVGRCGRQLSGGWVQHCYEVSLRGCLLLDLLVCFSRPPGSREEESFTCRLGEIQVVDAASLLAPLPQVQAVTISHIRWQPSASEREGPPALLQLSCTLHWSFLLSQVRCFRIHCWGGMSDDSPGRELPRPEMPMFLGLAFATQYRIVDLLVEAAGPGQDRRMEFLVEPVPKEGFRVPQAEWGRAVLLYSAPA
In short: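 Recombinant human ENGase incubated with ribonuclease B substrate and test compound at 100 μM as a single-concentration screen. Reactions were then heat-inactivated and resolved on 12% SDS-PAGE as an electrophoretic mobility shift assay. Bands were stained with Coomassie blue R-250 and quantified by densitometry.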

Compound	inhibition
N=C(N)NC(=O)Cc1c(Cl)cccc1Cl	inactive
Clc1cccc(Cl)c1NC1=NCCN1	inactive
CC(C)C[C@@H](C=O)NC(=O)[C@H](CC(C)C)NC(=O)[C@H](CC(C)C)NC(=O)OCc1ccccc1 (Cbz-Leu-Leu-Leu-aldehyde)	inactive
CN1CCc2nc(C(=O)N[C@@H]3C[C@@H](C(=O)N(C)C)CC[C@@H]3NC(=O)C(=O)Nc3ccc(Cl)cn3)sc2C1	inactive
CNCC[C@@H](Oc1ccccc1C)c1ccccc1	inactive
CCNC1=N[C@H]2[C@H](O)[C@@H](O)[C@H](CO)O[C@H]2S1	inactive
CC(C)C[C@H](NC(=O)CNC(=O)c1cc(Cl)ccc1Cl)B(O)O	inactive
CC(=O)Nc1nnc(S(N)(=O)=O)s1	inactive

molecular target: T1, Cytosolic endo-beta-N-acetylglucosaminidase (Homo sapiens); assay: (§1) Inhibition of recombinant human C-MYC/DDK-tagged ENGase expressed in HEK293T cells using heat inactivated bovine ribonuclease B as substrate pretreated for 15 mins followed by substrate addition after 90 mins by SDS-PAGE analysis; conditions: HEK-293T
In short: (§2)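 Electrophoretic mobility shift assay: recombinant human ENGase with ribonuclease B and inhibitor at various concentrations, heat-inactivated, run on 12% SDS-PAGE, Coomassie R-250 staining, band densitometry. IC50 came either from 8-dose curves in three independent experiments or was estimated from four concentrations in two independent experiments.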

Compound	inhibition
COc1ccnc(C[S+]([O-])c2nc3cc(OC(F)F)ccc3[nH]2)c1OC (stereo not given)	inactive
COc1ccc2[nH]c([S@@+]([O-])Cc3ncc(C)c(OC)c3C)nc2c1	inactive

molecular target: T2, Cytosolic endo-beta-N-acetylglucosaminidase (Homo sapiens, UniProt Q8NFI3); assay: as §1; set-up: species or system HEK-293T; conditions: not given; in short: as §2
T2 sequence (Q8NFI3 whole entry): T1 sequence (whole entry)

Compound	IC50
COc1ccc2[nH]c([S+]([O-])Cc3ncc(C)c(OC)c3C)nc2c1 (stereo not given) [OMEPRAZOLE]	25 µM
Cc1c(OCC(F)(F)F)ccnc1C[S@@+]([O-])c1nc2ccccc2[nH]1 [DEXLANSOPRAZOLE]	25 µM
COCCCOc1ccnc(C[S+]([O-])c2nc3ccccc3[nH]2)c1C (stereo not given) [RABEPRAZOLE]	4.47 µM
COc1ccc2[nH]c([S+]([O-])Cc3ncc(C)c(OC)c3C)nc2n1 (stereo not given) [TENATOPRAZOLE]	20 µM
Cc1c(OCC(F)(F)F)ccnc1C[S+]([O-])c1nc2ccccc2[nH]1 (stereo not given) [LANSOPRAZOLE]	24.4 µM
